Laboratory results reported in ChEMBL document CHEMBL4433213, “Investigation on 2',3'-O-Substituted ATP Derivatives and Analogs as Novel P2X3 Receptor Antagonists” (ACS Med Chem Lett, 2019).

Experiments:
[1] = molecular target: T1, P2X purinoceptor 3 (Mus musculus) (UniProt Q3UR32); test: Antagonist activity at P2X3R in mouse TG sensory neurons assessed as inhibition of P2X3R agonist alpha,beta-meATP-induced current at 1 uM at -65 mV holding potential by whole cell voltage clamp method relative to control
T1 sequence (whole entry): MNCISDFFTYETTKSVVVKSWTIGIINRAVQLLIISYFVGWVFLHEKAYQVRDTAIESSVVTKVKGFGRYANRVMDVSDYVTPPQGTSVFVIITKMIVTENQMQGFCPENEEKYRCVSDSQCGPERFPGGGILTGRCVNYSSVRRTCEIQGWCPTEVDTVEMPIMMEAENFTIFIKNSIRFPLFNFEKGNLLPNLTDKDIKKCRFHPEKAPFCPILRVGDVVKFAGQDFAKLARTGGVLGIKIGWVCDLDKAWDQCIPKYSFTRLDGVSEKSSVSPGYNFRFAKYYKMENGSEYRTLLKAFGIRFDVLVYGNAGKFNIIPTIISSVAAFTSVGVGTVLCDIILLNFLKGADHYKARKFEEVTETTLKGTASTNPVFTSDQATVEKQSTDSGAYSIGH
Outline: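 Mouse trigeminal sensory neurons were recorded by whole-cell patch clamp. Test compound (0.001–10 μM) was applied before 10 μM α,β-meATP, and inhibition of the agonist-evoked P2X3 current was measured. IC50 was taken from concentration–inhibition curves. N = 5–6 cells.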

[2] = molecular target: T1, P2X purinoceptor 3 (Mus musculus); test: Agonist activity at P2X3R in mouse TG sensory neurons assessed as induction of channel current at 1 uM at -65 mV holding potential by whole cell voltage clamp method relative to alpha,beta-meATP
[3] = organism: Homo sapiens; test: Selectivity ratio of IC50 for human P2X1R transfected in human […] 1321N1 cells to IC50 for human transfected in human 1321N1 cells; format: cell-based

inhibition [1] [%]	Activity [2] [%]	SMILES	Ratio IC50 [3]
25		Nc1ncnc2c1ncn2[C@@H]1O[C@H](COP(=O)(O)OP(=O)(O)OP(=O)(O)O)[C@H]2OCO[C@H]21	
	23	CC1(C)O[C@@H]2[C@H](O1)[C@@H](COP(=O)(O)OP(=O)(O)OP(=O)(O)O)O[C@H]2n1cnc2c(N)ncnc21	10
